Where two headings read alike, the source gives them in different places.
Columns and labels:
[1] = target: T1, OSH6 (Saccharomyces cerevisiae, UniProt Q02201); experiment: Pulldown of OSH6 by GST-tagged IST2 peptides; type: binding, S. cerevisiae
T1 sequence (Q02201 1-448): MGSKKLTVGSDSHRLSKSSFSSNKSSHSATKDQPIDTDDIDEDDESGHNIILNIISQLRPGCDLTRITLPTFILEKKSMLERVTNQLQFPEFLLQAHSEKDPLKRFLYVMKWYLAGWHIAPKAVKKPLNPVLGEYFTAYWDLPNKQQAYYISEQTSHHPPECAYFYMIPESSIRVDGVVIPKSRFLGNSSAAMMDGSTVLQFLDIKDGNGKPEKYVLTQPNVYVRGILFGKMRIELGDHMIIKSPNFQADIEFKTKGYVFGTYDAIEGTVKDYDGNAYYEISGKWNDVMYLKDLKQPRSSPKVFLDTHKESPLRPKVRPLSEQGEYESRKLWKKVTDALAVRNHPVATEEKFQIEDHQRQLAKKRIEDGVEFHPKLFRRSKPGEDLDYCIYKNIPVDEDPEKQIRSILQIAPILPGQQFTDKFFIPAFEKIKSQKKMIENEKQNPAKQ
How it was run: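 GST-tagged IST2 peptides (OSH6-binding epitope, varying length) expressed in E. coli BL21 (0.3 mM IPTG at OD600 0.8, 25 °C, 2.5 h). Coated beads incubated with 5 µM (final) OSH6 plus BSA, 1 h, 4 °C. Beads washed without BSA, taken into SDS sample buffer.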

[2] = target: T1, OSH6; experiment: ITC binding of IST2 peptides to OSH6; parameters: species or system S. cerevisiae; conditions: R750A peptide, Extended Data Fig. 7l
[3] = target: the molecule itself; experiment: cryo-EM structure
[4] = cited from earlier work
[5] = tested on: S. cerevisiae ist2;psd1-KO strain (AWY327); experiment: Yeast complementation; type: cell-based; conditions: 2% galactose, 30 °C, 3–4 days
[6] = target: T1, OSH6; experiment: SEC coelution of IST2fl and OSH6; type: binding, S. cerevisiae
[7] = target: the molecule itself; experiment: cryo-EM structure; remark: listed apart in the source
[8] = target: T2, OSH6 purified from E. coli (S. cerevisiae, UniProt Q02201 1-448); experiment: pull-down
T2 sequence: T1 sequence (Q02201 1-448)

[9] = tested on: MSP2N2; experiment: SEC of OSH6 with scaffold protein MSP2N2 in absence of lipids; type: binding; conditions: no lipids, 1.2× molar excess MSP2N2, 30 min, performed once

Molecule: Substitution of R750 to alanine: peptide encompassing residues 732-761 of IST2 carrying the mutation R750A (ITC) (VAGATLPETIPTSKNYYLAFDEDGKSIRDA; UniProt P38250 732-761, looked up, fragment R750A)
- OSH6 interaction in pulldown (in words) [1]: severely compromise binding to OSH6
- Binding to OSH6 by ITC (in words) [2]: severely compromise binding to OSH6

B1: full-length IST2 (natural protein)
chain: MSQTITSLDPNCVIVFNKTSSANEKSLNVEFKRLNIHSIIEPGHDLQTSYAFIRIHQDNAKPLFSFLQNLDFIESIIPYHDTELSDDLHKLISISKSKILEAPKQYELYNLSNLTNNPKQSLYFAFLQNYIKWLIPFSFFGLSIRFLSNFTYEFNSTYSLFAILWTLSFTAFWLYKYEPFWSDRLSKYSSFSTIEFLQDKQKAQKKASSVIMLKKCCFIPVALLFGAILLSFQLYCFALEIFIKQIYNGPMISILSFLPTILICTFTPVLTVIYNKYFVEPMTKWENHSSVVNAKKSKEAKNFVIIFLSSYVPLLITLFLYLPMGHLLTAEIRTKVFNAFSILARLPTHDSDFIIDTKRYEDQFFYFIVINQLIQFSMENFVPSLVSIAQQKINGPNPNFVKAESEIGKAQLSSSDMKIWSKVKSYQTDPWGATFDLDANFKKLLLQFGYLVMFSTIWPLAPFICLIVNLIVYQVDLRKAVLYSKPEYFPFPIYDKPSSVSNTQKLTVGLWNSVLVMFSILGCVITATLTYMYQSCNIPGVGAHTSIHTNKAWYLANPINHSWINIVLYAVFIEHVSVAIFFLFSSILKSSHDDVANGIVPKHVVNVQNPPKQEVFEKIPSPEFNSNNEKELVQRKGSANEKLHQELGEKQPASSANGYEAHAATHANNDPSSLSSASSPSLSSSSSSSKTGVVKAVDNDTAGSAGKKPLATESTEKRNSLVKVPTVGSYGVAGATLPETIPTSKNYYLRFDEDGKSIRDAKSSAESSNATNNNTLGTESKLLPDGDAVDALSRKIDQIPKIAVTGGENNENTQAKDDAATKTPLIKDANIKPVVNAAVNDNQSKVSVATEQTKKTEVSTKNGPSRSISTKETKDSARPSNNNTTTTTTTDATQPHHHHHHHRHRDAGVKNVTNNSKTTESSSSSSAAKEKPKHKKGLLHKLKKKL
- stoichiometry N [3]: 2

B2: IST2: full-length wild-type IST2, 946 residues, S. cerevisiae (protein)
chain: B1 chain
modifications: left off: SBP, N-terminal, state not stated | myc, N-terminal, state not stated
- Scrambling activity, previous publication (in words) [4]: refuting scrambling activity
- Growth complementation (in words) [5]: growth deficit can be alleviated
- Coelution as a complex on SEC (in words) [6]: coelute as a complex on size-exclusion chromatography

B3: IST2 containing residues 1-716 (domain or fragment)
chain: MSQTITSLDPNCVIVFNKTSSANEKSLNVEFKRLNIHSIIEPGHDLQTSYAFIRIHQDNAKPLFSFLQNLDFIESIIPYHDTELSDDLHKLISISKSKILEAPKQYELYNLSNLTNNPKQSLYFAFLQNYIKWLIPFSFFGLSIRFLSNFTYEFNSTYSLFAILWTLSFTAFWLYKYEPFWSDRLSKYSSFSTIEFLQDKQKAQKKASSVIMLKKCCFIPVALLFGAILLSFQLYCFALEIFIKQIYNGPMISILSFLPTILICTFTPVLTVIYNKYFVEPMTKWENHSSVVNAKKSKEAKNFVIIFLSSYVPLLITLFLYLPMGHLLTAEIRTKVFNAFSILARLPTHDSDFIIDTKRYEDQFFYFIVINQLIQFSMENFVPSLVSIAQQKINGPNPNFVKAESEIGKAQLSSSDMKIWSKVKSYQTDPWGATFDLDANFKKLLLQFGYLVMFSTIWPLAPFICLIVNLIVYQVDLRKAVLYSKPEYFPFPIYDKPSSVSNTQKLTVGLWNSVLVMFSILGCVITATLTYMYQSCNIPGVGAHTSIHTNKAWYLANPINHSWINIVLYAVFIEHVSVAIFFLFSSILKSSHDDVANGIVPKHVVNVQNPPKQEVFEKIPSPEFNSNNEKELVQRKGSANEKLHQELGEKQPASSANGYEAHAATHANNDPSSLSSASSPSLSSSSSSSKTGVVKAVDNDTAGSAGKKPLATESTE
- stoichiometry N [7]: 2

Molecule: VAGATLPETIPTSKNYYLRFDEDGKSIR [GST fusion of the IST2 peptide encompassing residues 732-759]
- binding result [8]: binds

B4: OSH6: soluble lipid transfer protein, PS–PtdIns4P exchanger of S. cerevisiae (protein)
chain: T1 sequence (Q02201 1-448)
modifications: left off: GST, N-terminal, cleaved
- Interaction with isolated scaffold protein (in words) [9]: nor did we detect interactions with the isolated scaffold protein

From publication PMC12618243 (Nature Structural & Molecular Biology, 2025)
